Values after ≈ are worked out from the molar mass of the structure shown. Active and inactive are the calls of the source. The calls are words filed in the database; no cut-off is given here.
Tests used:
[1] = tested on: Staphylococcus aureus; assay: Antibacterial activity against methicillin-sensitive Staphylococcus aureus isolate 2 planktonic cells after 24 hrs by microdilution assay; type: functional; details: isolate 2, 24 h
Procedure, shortened: (§1)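 Planktonic cells at 1 × 10^5 CFU/mL were exposed to compound, and A580 was read at 0 h and after 24 h at 37 °C with shaking. Controls were medium plus microbes, with 1% (v/v) DMSO where the solvent was used. Relative cell number was calculated against the control. Results were confirmed by subculture in fresh medium (48 h, 37 °C) and plating. Conjugate concentrations were expressed as parent-antibiotic equivalents.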

[2] = tested on: Staphylococcus aureus; assay: Antibacterial activity against methicillin-sensitive Staphylococcus aureus isolate 3 planktonic cells after 24 hrs by microdilution assay; type: functional; details: isolate 3, 24 h; procedure, shortened: as §1
[3] = tested on: Staphylococcus aureus; assay: Antibacterial activity against methicillin-sensitive Staphylococcus aureus isolate 5 planktonic cells after 24 hrs by microdilution assay; type: functional; details: isolate 5, 24 h; procedure, shortened: as §1
[4] = tested on: Staphylococcus aureus; assay: Antibacterial activity against methicillin-sensitive Staphylococcus aureus isolate 6 planktonic cells after 24 hrs by microdilution assay; type: functional; details: isolate 6, 24 h; procedure, shortened: as §1
[5] = tested on: Staphylococcus aureus; assay: Antibacterial activity against methicillin-resistant Staphylococcus aureus MR4-CIPS planktonic cells after 24 hrs by microdilution assay; type: functional
Procedure, shortened: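 Broth microdilution: 100 µL of 1 × 10^5 CFU/mL inoculum with graded compound concentrations, read at 580 nm before and after 24 h at 37 °C with shaking to prevent biofilm formation. Relative cell number is taken against medium + microbes controls, with 1% DMSO in the ciprofloxacin control. Growth is confirmed by 48 h subculture in fresh medium and by plating. MIC is expressed as parent-antibiotic equivalents.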

[6] = tested on: Staphylococcus aureus; assay: Ratio of MIC50 for methicillin-sensitive Staphylococcus aureus ATCC 6538 planktonic cells at pH 5 to MIC50 for methicillin-sensitive Staphylococcus aureus ATCC 6538 planktonic cells at pH 7.4; type: functional
Procedure, shortened: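 Planktonic ATCC 6538 was tested by microdilution in medium adjusted to pH 5 or pH 7.4 with KOH or HCl, with pH checked by universal indicator. MIC50 was determined at each pH.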

[7] = tested on: Staphylococcus aureus; assay: Bactericidal activity against methicillin-resistant Staphylococcus aureus MR4-CIPS planktonic cells assessed as reduction in bacterial growth at 7.8 ug/ml after 2 hrs by time kill assay; type: functional
Procedure, shortened: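 Time-kill per CLSI on planktonic cultures, set up as the microdilution assay: 1 × 10^5 CFU/mL, 37 °C with shaking. A580 is read at 0, 1, 2, 4, 8, 16 and 24 h, and growth is expressed relative to untreated medium + microbes control. Concentrations are parent-antibiotic equivalents.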

[8] = tested on: Staphylococcus aureus; assay: Bactericidal activity against Staphylococcus aureus ATCC 6538 biofilm using polystyrene as substrate assessed as reduction in colony forming units after 24 hrs; type: functional
Procedure, shortened: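 Biofilms were started from a 1 McFarland suspension, allowed to adhere 4 h at 37 °C on HA discs or polystyrene well bottoms, then rinsed. They were exposed 24 h at 37 °C to TSB containing 0.24–125 mg/L compound. Cells were detached in 0.5% saponin by 1 min vortexing, serially diluted and plated on Columbia (S. aureus) or MacConkey (P. aeruginosa) agar, 37 °C, 24 h. Read-out was mean CFU/mm² ± SEM; HA area was measured by X-ray tomography.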

[9] = tested on: Staphylococcus aureus; assay: Antibiofilm activity against Staphylococcus aureus ATCC 6538 assessed as CFU counts at 1 ug/mL pretreated with HA for 24 hrs followed by organism inoculation measured after 24 hrs (reference value: 4.5 x 10^10CFU); type: functional
Procedure, shortened: (§2)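 HA discs were soaked 24 h at 37 °C in 2 mL compound solution, with DMSO or phosphate-buffer controls, then rinsed 3× with sterile water. Discs were inoculated with 2 mL of 0.5 McFarland S. aureus ATCC 6538 for biofilm formation. Biofilm CFU were counted after 24 h growth.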

[10] = tested on: Staphylococcus aureus; assay: Antibiofilm activity against Staphylococcus aureus ATCC 6538 assessed as CFU counts at 10 ug/mL pretreated with HA for 24 hrs followed by organism inoculation measured after 24 hrs (reference value: 4.5 x 10^10CFU); type: functional; procedure, shortened: as §2
[11] = tested on: Staphylococcus aureus; assay: Antibiofilm activity against Staphylococcus aureus ATCC 6538 assessed as CFU counts at 25 ug/mL pretreated with HA for 24 hrs followed by organism inoculation measured after 24 hrs (reference value: 4.5 x 10^10CFU); type: functional; procedure, shortened: as §2
[12] = tested on: Staphylococcus aureus; assay: Antibiofilm activity against Staphylococcus aureus ATCC 6538 assessed as CFU counts at 100 ug/mL pretreated with HA for 24 hrs followed by organism inoculation measured after 24 hrs (reference value: 4.5 x 10^10CFU); type: functional; procedure, shortened: as §2
[13] = tested on: Aggregatibacter actinomycetemcomitans; assay: Antibiofilm activity against Aggregatibacter actinomycetemcomitans D7S-5 using hydroxyapatite as substrate at >15 ug/mL after 24 hrs; type: functional
[14] = tested on: Aggregatibacter actinomycetemcomitans; assay: Antibiofilm activity against Aggregatibacter actinomycetemcomitans infected in jawbone peri-implant osteomyelitis Sprague-Dawley rat model assessed as reduction in bacterial count in bone at 0.1 to 1 mg/kg, ip single dose measured after 1 week post pharmacotherapy; type: functional, organism-based
Procedure, shortened: (§3)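 Rats carried two titanium implants each, preinoculated with A. actinomycetemcomitans D7S-1 biofilm (10^9 CFU), placed bilaterally in palatal bone. One week after surgery, randomized groups received i.p. doses in sterile saline; the negative control was endotoxin-free saline. One week after treatment, 1 cm² peri-implant tissue and bone were homogenized in 0.5% saponin, serially diluted 10-fold and spread-plated on modified TSB (37 °C, 5% CO2, 48 h). Read-out was CFU/g and mean log10 reduction; analysts were blinded.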

[15] = tested on: Rattus norvegicus; assay: Toxicity in jawbone peri-implant osteomyelitis Sprague-Dawley rat model infected with Aggregatibacter actinomycetemcomitans assessed as cutaneous injection-site reactions at 0.1 to 10 mg/kg, ip single dose measured after 1 week post pharmacotherapy; type: organism-based; details: in vivo, 168 h
Procedure, shortened: (§4)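 Rats bearing infected palatal implants received i.p. dosing in sterile saline. They were observed during therapy for cutaneous injection-site reactions, inflammation and gross tolerability issues, and were euthanized one week after pharmacotherapy.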

[16] = tested on: Rattus norvegicus; assay: Toxicity in jawbone peri-implant osteomyelitis Sprague-Dawley rat model infected with Aggregatibacter actinomycetemcomitans assessed as signs of gross tolerability issue at 0.1 to 10 mg/kg, ip single dose measured after 1 week post pharmacotherapy; type: organism-based; details: in vivo, 168 h
Procedure, shortened: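 Rats carried two *Aa* (D7S-1) biofilm-coated miniature titanium implants (10^9 CFU) in the palatal bone, one on each side. Dosing began one week after surgery: a single intraperitoneal injection under anesthesia, in sterile physiological saline, with 2 rats per group. Injection-site reactions and gross tolerability were observed during therapy. Animals were euthanized one week after pharmacotherapy.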

[17] = tested on: Rattus norvegicus; assay: Toxicity in jawbone peri-implant osteomyelitis Sprague-Dawley rat model infected with Aggregatibacter actinomycetemcomitans assessed as signs of gross tolerability at 0.3 mg/kg, ip administered 3 times per week measured after 1 week post pharmacotherapy; type: organism-based; details: in vivo, 168 h; procedure, shortened: as §4
[18] = tested on: Aggregatibacter actinomycetemcomitans; assay: Antibiofilm activity against Aggregatibacter actinomycetemcomitans infected in jawbone peri-implant osteomyelitis Sprague-Dawley rat model assessed as mean CFU count/gram at 10 mg/kg, ip single dose measured after 1 week post pharmacotherapy; type: functional, organism-based; procedure, shortened: as §3
[19] = tested on: Aggregatibacter actinomycetemcomitans; assay: Antibiofilm activity against Aggregatibacter actinomycetemcomitans infected in jawbone peri-implant osteomyelitis Sprague-Dawley rat model assessed as mean CFU count/gram at 0.3 mg/kg, ip administered 3 times per week measured after 1 week post pharmacotherapy; type: functional, organism-based; procedure, shortened: as §3
[20] = tested on: Staphylococcus aureus; assay: Bactericidal activity against methicillin-susceptible Staphylococcus aureus ATCC 6538 planktonic cells assessed as reduction in bacterial growth at 15.6 ug/ml after 24 hrs by time kill assay; set-up: scale not given: the % may be the effect or the level left

O=C(O)c1cn(C2CC2)c2cc(N3CCN(C(=O)Oc4ccc(CC(P(=O)(O)O)P(=O)(O)O)cc4)CC3)c(F)cc2c1=O
MIC [1]: 0.49 µg/mL (≈ 0.766 µM) | MIC [2]: 0.49 µg/mL (≈ 0.766 µM) | MIC [3]: 1.9 µg/mL (≈ 2.97 µM) | MIC [4]: 7.8 µg/mL (≈ 12.2 µM) | MIC [5]: 15.6 µg/mL (≈ 24.4 µM) | Ratio [6]: 0.5 | Activity [7]: Active | MBIC50 [8]: 15.6 to 31.2 µg/mL | Activity [9]: 7.1 ×10¹⁰ CFU | Activity [10]: Active | Activity [11]: Active | Activity [12]: Active | Activity [13]: Active | Activity [14]: Active | Activity [15]: Non-Toxic | Activity [16]: Non-Toxic | Activity [17]: Non-Toxic | Activity [18]: Active | Activity [19]: Active | Activity [20]: 50%

Reference: ChEMBL document CHEMBL4014261, “Design, Synthesis, and Antimicrobial Evaluation of a Novel Bone-Targeting Bisphosphonate-Ciprofloxacin Conjugate for the Treatment of Osteomyelitis Biofilms” (J Med Chem, 2017)
